Test results as given in ChEMBL document CHEMBL3393015, “Design, synthesis and evaluation of marinopyrrole derivatives as selective inhibitors of Mcl-1 binding to pro-apoptotic Bim and dual Mcl-1/Bcl-xL inhibitors” (Eur J Med Chem, 2015).
Activity calls are given as the source filed them. The calls are words filed in the database; no cut-off is given here.

Tests used:
MDA-MB-468 [1] = assay: Induction of apoptosis in human MDA-MB-468 cells assessed as caspase 3 activity at 10 uM for 16 hrs; assay type: functional, cell-based
How it was run: (§1)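 Human MDA-MB-468 breast cancer cells were exposed to the derivatives at 3 μM, and some at up to 10 μM. Cells were then processed for western blotting. Read-outs were Mcl-1 protein level and caspase 3 cleavage, used as the apoptosis marker.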

MDA-MB-468 [2] = assay: Reduction in Mcl1 level in human MDA-MB-468 cells at 10 uM; assay type: functional, cell-based; how it was run: as §1
[3] = target: Bcl-xL/Bcl-2-like protein 11 (Homo sapiens, UniProt Q07817); assay: Inhibition of Bcl-xL/Bim (unknown origin) by ELISA; assay type: protein assay
Chain of Bcl-xL/Bcl-2-like protein 11 (Q07817 whole entry): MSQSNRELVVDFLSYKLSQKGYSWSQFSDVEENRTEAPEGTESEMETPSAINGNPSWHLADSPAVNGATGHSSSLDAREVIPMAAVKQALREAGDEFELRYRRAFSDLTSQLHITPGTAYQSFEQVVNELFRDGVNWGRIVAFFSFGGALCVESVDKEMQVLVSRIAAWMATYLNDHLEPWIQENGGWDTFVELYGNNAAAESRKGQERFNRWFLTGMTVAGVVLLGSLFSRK
Chain of Bcl-xL/Bcl-2-like protein 11 (O43521 whole entry, further chain): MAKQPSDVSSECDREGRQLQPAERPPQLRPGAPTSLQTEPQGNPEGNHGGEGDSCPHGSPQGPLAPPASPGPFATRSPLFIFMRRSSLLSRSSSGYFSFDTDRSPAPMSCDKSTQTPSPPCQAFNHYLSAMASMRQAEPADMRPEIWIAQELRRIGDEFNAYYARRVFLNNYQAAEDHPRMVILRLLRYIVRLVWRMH

[4] = target: Induced myeloid leukemia cell differentiation protein Mcl-1/Bcl-2-like protein 11 (Homo sapiens, UniProt Q07820); assay: Inhibition of Mcl1/Bim (unknown origin) by ELISA; assay type: protein assay
Chain of Induced myeloid leukemia cell differentiation protein Mcl-1/Bcl-2-like protein 11 (Q07820 whole entry): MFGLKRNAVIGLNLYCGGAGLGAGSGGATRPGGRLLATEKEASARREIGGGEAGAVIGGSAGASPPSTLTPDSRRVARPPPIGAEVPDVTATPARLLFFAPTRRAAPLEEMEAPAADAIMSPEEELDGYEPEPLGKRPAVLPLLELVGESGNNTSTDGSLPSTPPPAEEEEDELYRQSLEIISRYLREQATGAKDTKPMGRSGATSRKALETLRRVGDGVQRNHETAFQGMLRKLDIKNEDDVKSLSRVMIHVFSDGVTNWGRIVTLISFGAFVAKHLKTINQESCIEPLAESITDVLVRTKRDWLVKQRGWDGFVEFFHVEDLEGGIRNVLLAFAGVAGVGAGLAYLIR
Chain of Induced myeloid leukemia cell differentiation protein Mcl-1/Bcl-2-like protein 11 (O43521 whole entry, further chain): as the sequence (O43521 whole entry, further chain) above

MDA-MB-468 [5] = assay: Induction of apoptosis in human MDA-MB-468 cells assessed as caspase 3 activity at 3 uM for 16 hrs
MDA-MB-468 [6] = assay: Reduction in Mcl1 level in human MDA-MB-468 cells at 3 uM; assay type: functional, cell-based; how it was run: as §1

IC50 [3] [µM]	IC50 [4] [µM]	SMILES	Activity (MDA-MB-468 [1])	Activity (MDA-MB-468 [2])	Activity (MDA-MB-468 [5])	Activity (MDA-MB-468 [6])
> 50	39.5	O=C(c1ccc(O)cc1O)c1[nH]c(Cl)c(Cl)c1-n1c(C(=O)c2ccc(O)cc2O)cc(Cl)c1Cl	inactive	inactive	–	–
1.6	3.3	O=C(c1ccc(-c2cn(Cc3ccccc3)nn2)cc1O)c1[nH]c(Cl)c(Cl)c1-n1c(C(=O)c2ccc(-c3cn(Cc4ccccc4)nn3)cc2O)cc(Cl)c1Cl	inactive	inactive	–	–
64.9	15.5	COc1ccccc1C(=O)c1c(-n2c(C(=O)c3ccccc3OC)cc(Cl)c2Cl)c(Cl)c(Cl)n1C	–	–	–	–
14	1.6	CC(C)(C)OC(=O)Cn1cc(-c2cc(O)c(C(=O)c3[nH]c(Cl)c(Cl)c3-n3c(C(=O)c4cc(Cl)c(-c5cn(CC(=O)OC(C)(C)C)nn5)cc4O)cc(Cl)c3Cl)cc2Cl)nn1	–	–	–	–
2.1	1	O=C(c1ccc(OS(=O)(=O)C(F)(F)F)cc1O)c1[nH]c(Cl)c(Cl)c1-n1c(C(=O)c2ccccc2O)cc(Cl)c1Cl	–	Active	Active	–
8.1	5.1	CC(C)(C)OC(=O)Cn1cc(-c2ccc(C(=O)c3[nH]c(Cl)c(Cl)c3-n3c(C(=O)c4ccc(-c5cn(CC(=O)OC(C)(C)C)nn5)cc4O)cc(Cl)c3Cl)c(O)c2)nn1	inactive	inactive	–	–
–	–	CC1(C)CCC(c2ccc(Cl)cc2)=C(CN2CCN(c3ccc(C(=O)NS(=O)(=O)c4ccc(N[C@H](CCN5CCOCC5)CSc5ccccc5)c(S(=O)(=O)C(F)(F)F)c4)cc3)CC2)C1	–	–	–	inactive
7.9	> 100	Cn1c(Cl)c(Cl)c(-n2c(C(=O)c3ccccc3O)cc(Cl)c2Cl)c1C(=O)c1ccccc1O	–	–	–	–
–	–	Cc1cc(O)c(C(=O)c2[nH]c(Cl)c(Cl)c2-n2c(C(=O)c3cc(Cl)c(C)cc3O)cc(Cl)c2Cl)cc1Cl	–	Active	Active	–
9.5	8	COc1ccccc1C(=O)c1[nH]c(Cl)c(Cl)c1-n1c(C(=O)c2ccc(Cl)cc2OC)cc(Cl)c1Cl	inactive	inactive	–	–
0.5	0.6	CCCCCCCCn1cc(-c2ccc(C(=O)c3[nH]c(Cl)c(Cl)c3-n3c(C(=O)c4ccc(-c5cn(CCCCCCC)nn5)cc4O)cc(Cl)c3Cl)c(O)c2)nn1	–	–	–	–
18.3	3.9	O=C(c1ccccc1O)c1[nH]c(Cl)c(Cl)c1-n1c(C(=O)c2cc(Cl)ccc2O)cc(Cl)c1Cl	–	inactive	inactive	–
–	–	C#Cc1ccc(C(=O)c2[nH]c(Cl)c(Cl)c2-n2c(C(=O)c3ccc(C#C)cc3O)cc(Cl)c2Cl)c(O)c1	–	Active	Active	–
–	–	O=C(c1ccc(P(=O)(O)O)cc1O)c1[nH]c(Cl)c(Cl)c1-n1c(C(=O)c2ccc(P(=O)(O)O)cc2O)cc(Cl)c1Cl	inactive	inactive	–	–
> 100	–	CCOC(=O)Cn1cc(-c2ccc(C(=O)c3[nH]c(Cl)c(Cl)c3-n3c(C(=O)c4ccc(-c5cn(CC(=O)OCC)nn5)cc4O)cc(Cl)c3Cl)c(O)c2)nn1	inactive	inactive	–	–
9.7	8.1	O=C(c1ccc(C(F)(F)F)cc1O)c1[nH]c(Cl)c(Cl)c1-n1c(C(=O)c2ccc(C(F)(F)F)cc2O)cc(Cl)c1Cl	–	Active	Active	–
–	–	CCc1ccc(C(=O)c2[nH]c(Cl)c(Cl)c2-n2c(C(=O)c3ccc(CC)cc3O)cc(Cl)c2Cl)c(O)c1	–	Active	Active	–
3.5	3.7	C=Cc1ccc(C(=O)c2[nH]c(Cl)c(Cl)c2-n2c(C(=O)c3ccc(C=C)cc3O)cc(Cl)c2Cl)c(O)c1	–	Active	Active	–
–	–	CCOC(=O)CSc1ccc(C(=O)c2[nH]c(Cl)c(Cl)c2-n2c(C(=O)c3ccc(SCC(=O)OCC)cc3O)cc(Cl)c2Cl)c(O)c1	–	–	–	inactive
21.3	9.6	O=C(c1ccccc1O)c1[nH]c(Cl)c(Cl)c1-n1c(C(=O)c2ccc(F)cc2O)cc(Cl)c1Cl	–	Active	Active	–
3.8	1.4	O=C(c1ccc(-c2cn(C3CCCCC3)nn2)cc1O)c1[nH]c(Cl)c(Cl)c1-n1c(C(=O)c2ccc(-c3cn(C4CCCCC4)nn3)cc2O)cc(Cl)c1Cl	inactive	inactive	–	–

SMILES	IC50 [3] [µM]	IC50 [4] [µM]	Activity (MDA-MB-468 [1])	Activity (MDA-MB-468 [2])	Activity (MDA-MB-468 [5])	Activity (MDA-MB-468 [6])
O=C(c1ccccc1O)c1[nH]c(Cl)c(Cl)c1-n1c(C(=O)c2ccccc2O)cc(Cl)c1Cl	16.4	–	–	–	–	–
O=C(c1cc(Cl)c(O)cc1O)c1[nH]c(Cl)c(Cl)c1-n1c(C(=O)c2cc(Cl)c(O)cc2O)cc(Cl)c1Cl	> 50	10.7	inactive	inactive	–	–
CCOC(=O)Cn1cc(-c2cc(O)c(C(=O)c3[nH]c(Cl)c(Cl)c3-n3c(C(=O)c4cc(Cl)c(-c5cn(CC(=O)OCC)nn5)cc4O)cc(Cl)c3Cl)cc2Cl)nn1	> 100	–	inactive	inactive	–	–
O=C(c1ccccc1O)c1[nH]c(Cl)c(Cl)c1-n1c(C(=O)c2ccc(Cl)cc2O)cc(Cl)c1Cl	9.2	6.5	Active	Active	–	–
O=C(O)Cn1cc(-c2ccc(C(=O)c3[nH]c(Cl)c(Cl)c3-n3c(C(=O)c4ccc(-c5cn(CC(=O)O)nn5)cc4O)cc(Cl)c3Cl)c(O)c2)nn1	> 50	–	inactive	inactive	–	–
O=C(c1ccccc1O)c1[nH]c(Cl)c(Cl)c1-n1c(C(=O)c2cc(F)ccc2O)cc(Cl)c1Cl	13.3	8.9	Active	Active	–	–
O=C(c1ccccc1O)c1[nH]c(Cl)c(Cl)c1-n1c(C(=O)c2c(O)cccc2F)cc(Cl)c1Cl	43.7	13.1	inactive	inactive	–	–
O=C(O)CSc1ccc(C(=O)c2[nH]c(Cl)c(Cl)c2-n2c(C(=O)c3ccc(SCC(=O)O)cc3O)cc(Cl)c2Cl)c(O)c1	> 100	–	inactive	inactive	–	–
O=C(O)Cn1cc(-c2cc(O)c(C(=O)c3[nH]c(Cl)c(Cl)c3-n3c(C(=O)c4cc(Cl)c(-c5cn(CC(=O)O)nn5)cc4O)cc(Cl)c3Cl)cc2Cl)nn1	> 50	–	inactive	inactive	–	–
O=C(c1ccc(-c2cn(-c3ccccc3)nn2)cc1O)c1[nH]c(Cl)c(Cl)c1-n1c(C(=O)c2ccc(-c3cn(-c4ccccc4)nn3)cc2O)cc(Cl)c1Cl	0.8	1.5	–	–	–	–
O=C(c1ccccc1O)c1[nH]c(Cl)c(Cl)c1-n1c(C(=O)c2cccc(Cl)c2O)cc(Cl)c1Cl	10.1	4.1	–	–	–	–
